This note sets out measurements from ChEMBL document CHEMBL1143955, “Synthesis and exploration of novel curcumin analogues as anti-malarial agents” (Bioorg Med Chem, 2008).

Values after ≈ are worked out from the molar mass of the structure shown. Active and inactive are the calls of the source. The rule behind the calls is not given here.

The term IC50 denotes the concentration that gives 50% inhibition. High values mean weaker potency, low ones greater potency. As usually defined, the MIC is the lowest concentration found to suppress growth. Read a high MIC as a less susceptible organism.

What all share (format): functional, organism-based
Test [1] has as its system Plasmodium falciparum. Briefly: Antimalarial activity against chloroquine-sensitive Plasmodium falciparum FCK2. In short, it runs like this:
(§1)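 Sorbitol-synchronised P. falciparum cultured in RPMI 1640 with 10% human serum, 0.225% sodium bicarbonate and 0.01 mg/mL gentamicin. Infected red cells (1–2% parasitemia, ring stage) were used at 2% hematocrit with varying inhibitor concentrations (final DMSO ≤0.05%; 0.05% DMSO as solvent control), starting at early trophozoite and dosing up to day 4. Parasitemia was read by Giemsa microscopy, and IC50 was fitted by non-linear regression of relative % parasitemia versus log concentration.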

In test [2] the test system is Plasmodium falciparum. Nature of the test: Antimalarial activity against chloroquine-resistant Plasmodium falciparum MP14. In a few lines:
as §1

In test [3] the test system is Plasmodium falciparum. Briefly: Antimalarial activity against chloroquine-resistant Plasmodium falciparum MP14 in red blood cells as reduced parasitemia in [3H]hypoxanthine uptake assay. In a few lines:
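Ring-stage synchronised parasites were used at 2–3% hematocrit and 1–2% initial parasitemia, in duplicate. Varying inhibitor concentrations (final DMSO ≤0.05%) were added in fresh medium every 24 h for 48 h. [3H]-hypoxanthine was then added for 36 h, and cells were harvested onto glass-fibre filters and read by scintillation counting. IC50 came from a non-linear regression fit of relative % parasitemia versus log concentration.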

Test [4] relates to Plasmodium falciparum. Briefly: Antimalarial activity against chloroquine-sensitive Plasmodium falciparum FCK2 in red blood cells as reduced parasitemia in [3H]hypoxanthine uptake. The following applies: in the assay text read “by microscopic examination” for “in [3H]hypoxanthine uptake”.

In test [1], `COc1cc(/C=C/C(=O)C(=Cc2ccc(O)cc2)C(=O)/C=C/c2ccc(O)c(OC)c2)ccc1O` gave an IC50 of 5.85 µM and an MIC of 23.7 µM (≈ 11.2 µg/mL). In test [2], the IC50 worked out at 5.36 µM and the lowest concentration to inhibit growth (MIC) was 23.1 µM (≈ 10.9 µg/mL).

With `COc1cc(/C=C/c2cc(/C=C/c3ccc(O)c(OC)c3)n(-c3cccc([N+](=O)[O-])c3)n2)ccc1O`, the IC50 in test [1] turned out to be 0.87 µM; in test [2], 0.89 µM. The MIC in test [1] worked out at 4.9 µM (≈ 2.38 µg/mL); in test [2], 5.1 µM (≈ 2.48 µg/mL). Further, the outcome in test [3] and in test [4] was Active.

For the compound `COc1cc(/C=C/c2cc(/C=C/c3ccc(O)c(OC)c3)n(-c3ccc(F)cc3)n2)ccc1O`, the half-inhibitory concentration (IC50) turned out to be 2.42 µM in test [1] and 2.1 µM in test [2]. The MIC in test [1] stood at 14.3 µM (≈ 6.56 µg/mL); in test [2] it was 12.9 µM (≈ 5.91 µg/mL).

On to `COc1cc(/C=C/c2cc(/C=C/c3ccc(O)c(OC)c3)[nH]n2)ccc1O` [CURCUMIN PYRAZOLE], for which, in test [1], 0.48 µM corresponded to half-maximal inhibition (IC50) and 3.9 µM (≈ 1.42 µg/mL) was the least that counted as inhibitory (MIC). In test [2], this compound returned an IC50 of 0.45 µM and an MIC of 3.6 µM (≈ 1.31 µg/mL).

With `COc1ccc(-n2nc(/C=C/c3ccc(O)c(OC)c3)cc2/C=C/c2ccc(O)c(OC)c2)cc1`, in test [1], it took 22.6 µM to reach half-maximal inhibition (IC50) and the MIC was found to be 35.8 µM (≈ 16.8 µg/mL). In test [2], this compound registered an IC50 of 24.6 µM and an MIC of 41.2 µM (≈ 19.4 µg/mL).

`COc1cc(/C=C/c2cc(/C=C/c3ccc(O)c(OC)c3)on2)ccc1O`: in test [1], inhibition was half-maximal at 8.44 µM (IC50) and the MIC came out at 27.3 µM (≈ 9.98 µg/mL). For the same compound, in test [2], it took 7.92 µM to reach half-maximal inhibition (IC50) and the MIC amounted to 25.3 µM (≈ 9.24 µg/mL).

For the compound `COc1cc(C=C(C(=O)/C=C/c2ccc(O)c(OC)c2)C(=O)/C=C/c2ccc(O)c(OC)c2)ccc1O`, in test [1], 0.92 µM corresponded to half-maximal inhibition (IC50) and the MIC came to 5.2 µM (≈ 2.61 µg/mL). For the same compound, in test [2], the IC50 turned out to be 0.75 µM and inhibition of growth (MIC) required 4.8 µM (≈ 2.41 µg/mL).

In test [1], `COc1ccc(/C=C/C(=O)CC(=O)/C=C/c2ccc(OC)c(OC)c2)cc1OC` [TETRAMETHOXYCURCUMIN] registered an IC50 of 7.86 µM and an MIC of 29.6 µM (≈ 11.7 µg/mL). Further, in test [2], the IC50 turned out to be 8.4 µM and inhibition of growth (MIC) required 29.1 µM (≈ 11.5 µg/mL).

`COc1cc(/C=C/C(=O)CC(=O)/C=C/c2ccc(OC(C)=O)c(OC)c2)ccc1OC(C)=O`: the IC50 in test [1] worked out at 2.34 µM; in test [2], 2.51 µM. Besides, the results for the MIC in test [1] and in test [2] were 14.9 µM (≈ 6.74 µg/mL) and 15.3 µM (≈ 6.92 µg/mL), respectively.

In test [1], `COc1cc(/C=C/c2cc(/C=C/c3ccc(O)c(OC)c3)n(-c3ccccc3)n2)ccc1O` returned an IC50 of 8.48 µM and an MIC of 22.4 µM (≈ 9.87 µg/mL). In test [2], this compound had an IC50 of 9.1 µM and an MIC of 25 µM (≈ 11 µg/mL).

With `COc1cc(/C=C/C(=O)C(=Cc2ccccc2)C(=O)/C=C/c2ccc(O)c(OC)c2)ccc1O`, in test [1], half-maximal inhibition (IC50) was put at 3.89 µM and the MIC was found to be 16.5 µM (≈ 7.53 µg/mL). For the same compound, in test [2], the IC50 was determined as 4.12 µM and the MIC was found to be 17.2 µM (≈ 7.85 µg/mL).

As for `COc1cc(/C=C/c2cc(/C=C/c3ccc(O)c(OC)c3)n(-c3ccc(Cl)cc3Cl)n2)ccc1O`, the values for the IC50 in test [1] and in test [2] were 4.65 µM and 4.8 µM, respectively. Moreover, the MIC in test [1] is 21.8 µM (≈ 11.1 µg/mL); in test [2] it was 21.4 µM (≈ 10.9 µg/mL).

Consider `COc1cc(/C=C/C(=O)CC(=O)/C=C/c2ccc(O)c(OC)c2)ccc1O` [CURCUMIN], for which, in test [1], the 50% inhibitory concentration (IC50) came out at 3.25 µM and it took 13.2 µM (≈ 4.86 µg/mL) to inhibit growth (MIC). In test [2], this compound returned an IC50 of 4.21 µM and a minimal inhibitory concentration (MIC) of 14.4 µM (≈ 5.3 µg/mL).
